Reference: ChEMBL document CHEMBL4043192, “The discovery of IDX21437: Design, synthesis and antiviral evaluation of 2'-α-chloro-2'-β-C-methyl branched uridine pronucleotides as potent liver-targeted HCV polymerase inhibitors” (Bioorg Med Chem Lett, 2017)

Experiments:
[1] = test system: Hepatitis C virus; assay: Antiviral activity against HCV genotype 1b Con1 expressing NS3 protease infected in human Huh-7 cells assessed as reduction in viral RNA replication after 72 hrs by luciferase reporter gene assay; type: functional, cell-based, Hepacivirus hominis; conditions: genotype 1b Con1, Huh-7, 72 h
[2] = Selectivity index, ratio of CC50 for human Huh-7 cells to EC50 for HCV genotype 1b Con1 expressing NS3 protease
Method in brief: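 Selectivity index = CC50/EC50. EC50 from a luciferase-read Con1 subgenomic replicon assay in Huh-7 (GS4.1) cells.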

[3] = test system: Plasma; assay: Dose normalized AUC (0 to 24 hrs) in mouse plasma assessed as 2'-C-MeU level at 10 mg/kg, po administered as single dose; type: ADME, organism-based; conditions: in vivo
Method in brief: (§1)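 Mice given a single oral 10 mg/kg dose. Triphosphate measured in liver and parent nucleoside in plasma. AUC expressed as dose-normalized AUC (AUC per mg/kg).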

[4] = test system: Liver; assay: Dose normalized AUC (0 to 24 hrs) in mouse liver assessed as 2'-C-MeUTP level at 10 mg/kg, po administered as single dose; type: ADME, organism-based; conditions: in vivo; method in brief: as §1
[5] = test system: Hepatitis C virus; assay: Antiviral activity against HCV genotype 1b Con1 infected in human Huh-7 cells over-expressing CES1; type: functional, cell-based, Hepacivirus hominis; conditions: genotype 1b Con1, Huh-7
Method in brief: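 Transient HCV replicon assay in cells transfected to overexpress CES1; EC50 from inhibition versus concentration data.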

[6] = Inhibition of wild-type HCV genotype 1b NS5B RNA dependent RNA polymerase; design: species or system Hepatitis C virus subtype 1b
Method in brief: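 Biochemical assay using wild-type genotype 1b HCV NS5B polymerase. IC50 was derived from percent inhibition versus concentration data.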

[7] = molecular target: RNA-directed RNA polymerase (Hepacivirus hominis, UniProt O39930, S282T); assay: Inhibition of HCV genotype 1b NS5B RNA dependent RNA polymerase S282T mutant; design: species or system Hepatitis C virus subtype 1b
[8] = test system: Hepatitis C virus subtype 1b; assay: Selectivity ratio of IC50 for HCV genotype 1b NS5B RNA dependent RNA polymerase S282T mutant to IC50 for wild-type HCV genotype 1b NS5B RNA dependent RNA polymerase
[9] = Inhibition of HCV genotype 1a NS5B RNA dependent RNA polymerase assessed as reduction in [33P]-labeled nucleotide incorporation in to RNA template after 2 hrs by liquid scintillation counting method; design: species or system Hepatitis C virus subtype 1a
Method in brief: (§2)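 Biochemical enzyme inhibition assays across a panel of polymerases. IC50 was derived from percent inhibition versus concentration data.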

[10] = Inhibition of HCV genotype 2a NS5B RNA dependent RNA polymerase assessed as reduction in [33P]-labeled nucleotide incorporation in to RNA template after 2 hrs by liquid scintillation counting method; design: species or system Hepatitis C virus subtype 2a; method in brief: as §2
[11] = Inhibition of HCV genotype 3a NS5B RNA dependent RNA polymerase assessed as reduction in [33P]-labeled nucleotide incorporation in to RNA template after 2 hrs by liquid scintillation counting method; design: species or system Hepatitis C virus subtype 3a; method in brief: as §2
[12] = Inhibition of HCV genotype 4a NS5B RNA dependent RNA polymerase assessed as reduction in [33P]-labeled nucleotide incorporation in to RNA template after 2 hrs by liquid scintillation counting method; design: species or system Hepatitis C virus subtype 4a; method in brief: as §2
[13] = Inhibition of HCV genotype 5a NS5B RNA dependent RNA polymerase assessed as reduction in [33P]-labeled nucleotide incorporation in to RNA template after 2 hrs by liquid scintillation counting method; design: species or system Hepatitis C virus subtype 5a; method in brief: as §2
[14] = Inhibition of HCV genotype 6a NS5B RNA dependent RNA polymerase assessed as reduction in [33P]-labeled nucleotide incorporation in to RNA template after 2 hrs by liquid scintillation counting method; design: species or system Hepatitis C virus subtype 6a; method in brief: as §2
[15] = molecular target: T1, DNA polymerase alpha catalytic subunit (Homo sapiens, UniProt P09884); assay: Inhibition of human DNA polymerase alpha; method in brief: as §2
T1 sequence (P09884 whole entry): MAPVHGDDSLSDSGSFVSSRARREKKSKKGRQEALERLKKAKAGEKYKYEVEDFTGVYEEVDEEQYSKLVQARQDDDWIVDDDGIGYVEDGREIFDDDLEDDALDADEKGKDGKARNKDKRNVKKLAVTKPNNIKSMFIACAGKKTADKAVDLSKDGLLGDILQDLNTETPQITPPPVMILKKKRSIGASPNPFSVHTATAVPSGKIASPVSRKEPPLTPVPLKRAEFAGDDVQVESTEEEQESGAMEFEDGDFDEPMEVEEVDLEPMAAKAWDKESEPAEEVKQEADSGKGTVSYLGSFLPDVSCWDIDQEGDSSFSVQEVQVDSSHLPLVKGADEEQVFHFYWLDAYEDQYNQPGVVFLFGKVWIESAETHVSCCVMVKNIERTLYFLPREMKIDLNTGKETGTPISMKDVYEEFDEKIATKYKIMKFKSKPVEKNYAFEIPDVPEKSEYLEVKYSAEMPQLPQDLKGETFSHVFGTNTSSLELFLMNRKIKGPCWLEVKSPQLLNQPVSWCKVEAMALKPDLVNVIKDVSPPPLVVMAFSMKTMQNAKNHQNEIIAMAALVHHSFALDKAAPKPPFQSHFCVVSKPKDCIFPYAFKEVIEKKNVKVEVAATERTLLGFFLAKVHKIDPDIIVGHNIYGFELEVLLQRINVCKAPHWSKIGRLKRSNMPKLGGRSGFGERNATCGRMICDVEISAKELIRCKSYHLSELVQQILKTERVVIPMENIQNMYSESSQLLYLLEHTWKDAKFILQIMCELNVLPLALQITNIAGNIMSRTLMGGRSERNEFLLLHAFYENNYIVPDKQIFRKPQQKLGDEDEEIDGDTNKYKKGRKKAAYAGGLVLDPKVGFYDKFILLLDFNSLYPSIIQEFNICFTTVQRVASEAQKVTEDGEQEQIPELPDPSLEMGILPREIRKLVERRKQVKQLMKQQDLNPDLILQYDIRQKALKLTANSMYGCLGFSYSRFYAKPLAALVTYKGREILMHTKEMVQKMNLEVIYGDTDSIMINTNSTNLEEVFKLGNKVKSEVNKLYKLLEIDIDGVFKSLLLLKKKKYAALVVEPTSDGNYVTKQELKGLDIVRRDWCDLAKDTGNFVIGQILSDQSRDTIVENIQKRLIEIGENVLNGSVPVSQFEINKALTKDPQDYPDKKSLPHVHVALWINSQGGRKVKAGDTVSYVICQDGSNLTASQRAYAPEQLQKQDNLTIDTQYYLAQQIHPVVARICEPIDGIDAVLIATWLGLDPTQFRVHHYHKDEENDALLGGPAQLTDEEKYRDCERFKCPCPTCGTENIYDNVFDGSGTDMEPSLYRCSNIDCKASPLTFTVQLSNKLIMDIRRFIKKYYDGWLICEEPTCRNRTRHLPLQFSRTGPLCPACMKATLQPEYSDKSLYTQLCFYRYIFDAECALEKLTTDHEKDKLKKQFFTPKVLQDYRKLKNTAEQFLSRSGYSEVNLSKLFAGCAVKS

[16] = molecular target: DNA polymerase beta (Homo sapiens, UniProt P06746); assay: Inhibition of human DNA polymerase beta; method in brief: as §2
[17] = Inhibition of human DNA polymerase gamma; method in brief: as §2
[18] = Inhibition of human RNA polymerase 2; method in brief: as §2
[19] = molecular target: DNA-directed RNA polymerase, mitochondrial (Homo sapiens, UniProt O00411); assay: Inhibition of human mitochondrial RNA polymerase; method in brief: as §2
[20] = Half life in human hepatocytes; type: ADME, cell-based, Hepatocyte
[21] = molecular target: Cytochrome P450 3A4 (Homo sapiens, UniProt P08684); assay: Drug metabolism assessed as CYP3A4 (unknown origin)-mediated (R)-2-((R)-(((2R,3R,4R,5R)-4-chloro-5-(2,4-dioxo-3,4-dihydropyrimidin-1(2H)-yl)-3-hydroxy-4-methyltetrahydrofuran-2-yl)methoxy)(phenoxy)phosphorylamino)propanoic acid metabolite formation; type: ADME
[22] = molecular target: Cytochrome P450 3A5 (Homo sapiens, UniProt P20815); assay: Drug metabolism assessed as CYP3A5 (unknown origin)-mediated (R)-2-((R)-(((2R,3R,4R,5R)-4-chloro-5-(2,4-dioxo-3,4-dihydropyrimidin-1(2H)-yl)-3-hydroxy-4-methyltetrahydrofuran-2-yl)methoxy)(phenoxy)phosphorylamino)propanoic acid metabolite formation; type: ADME
[23] = Cytotoxicity against human HuH7 cells assessed as reduction in cell viability; type: cell-based, Huh-7

Chain of RNA-directed RNA polymerase (O39930 entry or part of it S282T): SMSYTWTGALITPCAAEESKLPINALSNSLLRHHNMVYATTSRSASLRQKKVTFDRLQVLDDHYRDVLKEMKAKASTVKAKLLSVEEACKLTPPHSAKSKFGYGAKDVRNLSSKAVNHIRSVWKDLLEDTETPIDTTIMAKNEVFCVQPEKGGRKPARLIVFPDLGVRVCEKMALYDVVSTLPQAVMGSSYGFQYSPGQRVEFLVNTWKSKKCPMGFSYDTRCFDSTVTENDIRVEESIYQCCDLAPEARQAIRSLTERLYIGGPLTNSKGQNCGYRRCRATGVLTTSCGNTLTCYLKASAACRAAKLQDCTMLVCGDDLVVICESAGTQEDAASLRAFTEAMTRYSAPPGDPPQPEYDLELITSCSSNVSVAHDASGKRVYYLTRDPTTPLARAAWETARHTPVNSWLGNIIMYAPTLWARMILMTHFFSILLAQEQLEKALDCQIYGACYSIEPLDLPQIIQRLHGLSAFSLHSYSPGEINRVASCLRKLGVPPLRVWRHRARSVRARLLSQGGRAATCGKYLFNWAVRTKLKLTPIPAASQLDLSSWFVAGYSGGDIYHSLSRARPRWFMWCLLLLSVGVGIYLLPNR
Chain of DNA-directed RNA polymerase, mitochondrial (O00411 whole entry): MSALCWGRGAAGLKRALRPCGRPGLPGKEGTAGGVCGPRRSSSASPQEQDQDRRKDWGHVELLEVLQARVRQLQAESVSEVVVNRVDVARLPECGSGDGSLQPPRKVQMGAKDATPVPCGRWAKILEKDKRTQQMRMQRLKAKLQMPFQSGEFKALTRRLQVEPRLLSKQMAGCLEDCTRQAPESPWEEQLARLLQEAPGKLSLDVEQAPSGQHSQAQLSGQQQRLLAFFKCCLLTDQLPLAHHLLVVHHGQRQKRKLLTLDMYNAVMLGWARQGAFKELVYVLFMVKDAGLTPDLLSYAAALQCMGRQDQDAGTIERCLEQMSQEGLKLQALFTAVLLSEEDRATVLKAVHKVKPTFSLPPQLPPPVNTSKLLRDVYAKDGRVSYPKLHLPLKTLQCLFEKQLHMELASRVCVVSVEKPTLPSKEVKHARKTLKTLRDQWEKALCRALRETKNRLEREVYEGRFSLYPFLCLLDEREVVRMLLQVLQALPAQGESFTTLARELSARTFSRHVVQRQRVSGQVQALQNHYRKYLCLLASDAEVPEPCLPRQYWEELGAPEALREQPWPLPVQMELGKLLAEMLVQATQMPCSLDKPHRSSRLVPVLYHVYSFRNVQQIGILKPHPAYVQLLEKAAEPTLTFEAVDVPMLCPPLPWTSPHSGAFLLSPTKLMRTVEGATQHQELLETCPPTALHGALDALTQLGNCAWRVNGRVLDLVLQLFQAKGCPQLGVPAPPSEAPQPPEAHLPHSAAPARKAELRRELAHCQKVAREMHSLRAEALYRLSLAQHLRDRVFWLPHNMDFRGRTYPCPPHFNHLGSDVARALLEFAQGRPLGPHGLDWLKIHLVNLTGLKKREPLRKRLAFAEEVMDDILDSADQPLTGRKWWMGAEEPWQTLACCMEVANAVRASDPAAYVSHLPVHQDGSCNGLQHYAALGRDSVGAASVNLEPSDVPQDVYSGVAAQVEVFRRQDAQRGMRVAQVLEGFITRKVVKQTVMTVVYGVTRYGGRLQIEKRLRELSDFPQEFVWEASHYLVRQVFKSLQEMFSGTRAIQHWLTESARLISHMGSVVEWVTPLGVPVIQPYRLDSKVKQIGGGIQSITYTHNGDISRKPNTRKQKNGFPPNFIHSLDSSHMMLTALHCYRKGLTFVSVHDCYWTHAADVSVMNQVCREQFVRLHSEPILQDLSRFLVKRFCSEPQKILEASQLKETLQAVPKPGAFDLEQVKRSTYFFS
Chain of Cytochrome P450 3A4 (P08684 whole entry): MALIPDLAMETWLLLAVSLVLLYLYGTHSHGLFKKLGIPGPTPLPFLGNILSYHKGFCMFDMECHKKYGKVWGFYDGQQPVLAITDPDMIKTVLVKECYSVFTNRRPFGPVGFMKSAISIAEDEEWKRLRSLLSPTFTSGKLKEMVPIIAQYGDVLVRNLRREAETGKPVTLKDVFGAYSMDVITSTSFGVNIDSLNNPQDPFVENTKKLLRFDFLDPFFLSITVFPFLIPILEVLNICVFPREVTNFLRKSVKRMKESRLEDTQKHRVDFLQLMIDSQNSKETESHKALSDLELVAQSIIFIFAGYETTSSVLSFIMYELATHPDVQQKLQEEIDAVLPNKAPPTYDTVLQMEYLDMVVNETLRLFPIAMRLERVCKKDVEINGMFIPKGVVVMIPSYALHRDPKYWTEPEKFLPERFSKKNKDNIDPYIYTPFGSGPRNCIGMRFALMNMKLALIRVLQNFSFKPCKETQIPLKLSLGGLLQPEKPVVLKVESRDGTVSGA
Chain of Cytochrome P450 3A5 (P20815 whole entry): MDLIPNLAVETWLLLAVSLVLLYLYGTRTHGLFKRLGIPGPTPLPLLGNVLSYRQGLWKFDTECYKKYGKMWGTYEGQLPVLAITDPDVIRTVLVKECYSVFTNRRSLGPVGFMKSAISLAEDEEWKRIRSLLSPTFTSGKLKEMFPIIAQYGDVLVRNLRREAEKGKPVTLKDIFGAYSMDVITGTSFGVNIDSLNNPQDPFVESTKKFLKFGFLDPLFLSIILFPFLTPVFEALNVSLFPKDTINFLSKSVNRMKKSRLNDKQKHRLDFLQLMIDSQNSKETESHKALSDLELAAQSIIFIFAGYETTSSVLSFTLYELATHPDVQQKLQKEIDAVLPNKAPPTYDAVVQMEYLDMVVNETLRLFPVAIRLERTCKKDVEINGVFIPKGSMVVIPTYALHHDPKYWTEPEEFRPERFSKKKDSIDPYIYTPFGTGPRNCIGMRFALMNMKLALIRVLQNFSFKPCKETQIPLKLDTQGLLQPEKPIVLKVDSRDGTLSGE

SMILES | EC50 [1] [nM] | Ratio CC50/EC50 [2] | AUC/dose [3] [pmol·h/mL] | AUC/dose [4] [pmol·h/g] | EC50 [5] [nM] | IC50 [6] [nM] | IC50 [7] [nM] | Ratio IC50 [8] | CC50 [23] [nM] | further results
CC(C)OC(=O)[C@H](C)N[P@](=O)(OC[C@H]1O[C@@H](n2ccc(=O)[nH]c2=O)[C@](C)(F)[C@@H]1O)Oc1ccccc1 [SOFOSBUVIR] | 284 | >352 | 330 | 310 | 552 |  |  |  |  | 
C[C@@]1(Cl)[C@H](O)[C@@H](COP(=O)(O)OP(=O)(O)OP(=O)(O)O)O[C@H]1n1ccc(=O)[nH]c1=O [4A-TP] |  |  |  |  |  | 154 | 944 | 6.1 |  | IC50 [9]: 140 nM; IC50 [10]: 250 nM; IC50 [11]: 160 nM; IC50 [12]: 150 nM; IC50 [13]: 230 nM; IC50 [14]: 100 nM; IC50 [15]: > 500000 nM; IC50 [16]: > 500000 nM; IC50 [17]: 95000 nM; IC50 [18]: > 500000 nM; IC50 [19]: > 500000 nM; half-life [20]: > 18 h
CC(C)OC(=O)[C@@H](C)N[P@@](=O)(OC[C@H]1O[C@@H](n2ccc(=O)[nH]c2=O)[C@](C)(Cl)[C@@H]1O)Oc1ccccc1 [UPRIFOSBUVIR] | 56800 | >2 | 1400 | 6200 | 323 |  |  |  |  | Drug metabolism [21]: Metabolite_Detected; Drug metabolism [22]: Metabolite_Detected
C[C@@]1(F)[C@H](O)[C@@H](CO)O[C@H]1n1ccc(=O)[nH]c1=O | 50000 |  |  |  |  |  |  |  | > 100000 | 
C[C@@]1(F)[C@H](O)[C@@H](COP(=O)(O)OP(=O)(O)OP(=O)(O)O)O[C@H]1n1ccc(=O)[nH]c1=O [GS-461203] |  |  |  |  |  | 79 | 606 | 7.7 |  | 
C[C@@]1(Cl)[C@H](O)[C@@H](CO)O[C@H]1n1ccc(=O)[nH]c1=O | 57000 |  |  |  |  |  |  |  | > 100000 | 
